Experimental data as given in article PMC7661742 (Molecular cancer therapeutics, 2020).

Experiments:
[1] = tested on: primary leukemia cells from chronic lymphocytic leukemia patients; test: CD20-mediated ADCC with rituximab on primary CLL cells; format: cell-based, human
Method in brief: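 Primary CLL cells and autologous PBMCs from patients were cultured 48 h with rituximab (10 μg/ml) plus CDK8/19 inhibitor or vehicle. Leukemia-cell depletion was counted by flow cytometry against PKH26 reference microbeads and normalised to the mean of DMSO controls (n=5). The no-NK arm used CLL cells pretreated 48 h with vehicle or inhibitor, then 4 h with vehicle or rituximab. Cell death was read by flow cytometry (n=4).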

CDK6 = CDK6 (Homo sapiens, UniProt Q00534); test: SelectScreen Kinase Profiling, CDK6; format: biochemical
CDK6, sequence (Q00534 whole entry): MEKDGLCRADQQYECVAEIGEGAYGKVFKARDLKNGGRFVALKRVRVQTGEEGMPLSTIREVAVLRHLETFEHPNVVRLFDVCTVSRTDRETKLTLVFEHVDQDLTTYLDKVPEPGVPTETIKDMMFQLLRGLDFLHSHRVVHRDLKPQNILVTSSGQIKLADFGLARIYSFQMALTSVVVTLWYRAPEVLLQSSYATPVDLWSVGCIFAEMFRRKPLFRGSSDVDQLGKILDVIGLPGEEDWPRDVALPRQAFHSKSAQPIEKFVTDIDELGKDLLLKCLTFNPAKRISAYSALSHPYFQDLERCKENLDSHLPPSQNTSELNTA
CDK6, sequence (P24385 whole entry partner): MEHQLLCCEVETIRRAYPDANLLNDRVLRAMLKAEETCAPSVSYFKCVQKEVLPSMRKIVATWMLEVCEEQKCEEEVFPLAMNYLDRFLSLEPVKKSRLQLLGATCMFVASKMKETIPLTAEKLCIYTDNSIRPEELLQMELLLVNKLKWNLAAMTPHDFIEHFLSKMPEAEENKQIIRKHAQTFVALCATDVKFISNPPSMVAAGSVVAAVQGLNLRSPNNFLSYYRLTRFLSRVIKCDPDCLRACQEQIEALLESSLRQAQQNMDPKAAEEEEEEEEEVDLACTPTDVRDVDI
Method in brief: (§1)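 Kinases were run in a commercial kinase profiling service. Single-point tests used 1 μM test compound at the ATP concentration specified per kinase. IC50 curves started at 20 μM, followed by 10 subsequent […] dilution steps.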

CDK2 = CDK2 (Homo sapiens, UniProt P24941); test: SelectScreen Kinase Profiling, CDK2; format: biochemical
Method in brief: as §1

CDK7 = CDK7 (Homo sapiens, UniProt P50613); test: SelectScreen Kinase Profiling, CDK7; format: biochemical
CDK7, sequence (P50613 whole entry): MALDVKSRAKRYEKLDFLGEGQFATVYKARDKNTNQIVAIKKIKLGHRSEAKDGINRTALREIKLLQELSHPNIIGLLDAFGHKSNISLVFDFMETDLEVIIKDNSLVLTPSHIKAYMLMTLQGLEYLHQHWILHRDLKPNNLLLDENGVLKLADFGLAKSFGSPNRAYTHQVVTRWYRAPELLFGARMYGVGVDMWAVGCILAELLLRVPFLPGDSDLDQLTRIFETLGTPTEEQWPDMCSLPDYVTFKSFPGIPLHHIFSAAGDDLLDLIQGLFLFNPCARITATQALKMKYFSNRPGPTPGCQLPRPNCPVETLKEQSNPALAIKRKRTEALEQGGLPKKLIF
CDK7, sequence (P51946 whole entry partner): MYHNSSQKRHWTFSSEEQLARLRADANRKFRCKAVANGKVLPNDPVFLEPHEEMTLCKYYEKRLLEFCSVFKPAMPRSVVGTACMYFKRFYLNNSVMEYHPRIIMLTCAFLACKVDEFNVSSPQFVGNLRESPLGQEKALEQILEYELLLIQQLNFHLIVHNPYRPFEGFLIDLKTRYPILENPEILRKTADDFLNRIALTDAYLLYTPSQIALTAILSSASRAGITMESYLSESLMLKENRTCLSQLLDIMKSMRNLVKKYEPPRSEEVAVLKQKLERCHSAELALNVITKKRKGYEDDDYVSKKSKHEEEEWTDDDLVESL
CDK7, sequence (P51948 whole entry partner): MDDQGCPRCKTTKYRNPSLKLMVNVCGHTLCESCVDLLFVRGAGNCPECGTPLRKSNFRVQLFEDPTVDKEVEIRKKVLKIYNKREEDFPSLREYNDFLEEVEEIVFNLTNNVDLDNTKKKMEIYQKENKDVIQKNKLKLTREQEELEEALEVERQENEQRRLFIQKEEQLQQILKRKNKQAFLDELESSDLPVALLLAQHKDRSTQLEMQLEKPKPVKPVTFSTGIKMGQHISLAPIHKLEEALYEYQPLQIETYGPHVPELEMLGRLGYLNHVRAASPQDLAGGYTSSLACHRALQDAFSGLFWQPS
Method in brief: as §1

B16-F10 cells = test: Viability assay, B16-F10; format: cell-based, mouse
Method in brief: (§2)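 Mouse tumour cells were plated in 96-well plates with CDK8/19 inhibitor over a concentration range, with 72 h or 120 h timing depending on the growth of each line. Cells were held at 37°C, humidified, 5% CO2. Viability was read by CellTiter-Glo luminescence or AlamarBlue, and curves were fitted by iterative sigmoidal analysis.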

EMT6 tumors = test: In vivo efficacy, EMT6 murine mammary carcinoma model; design: species or system mouse; conditions: BI-1347 monotherapy
CDK4 = CDK4 (Homo sapiens, UniProt P11802); test: SelectScreen Kinase Profiling, CDK4; format: biochemical
CDK4, sequence (P11802 whole entry): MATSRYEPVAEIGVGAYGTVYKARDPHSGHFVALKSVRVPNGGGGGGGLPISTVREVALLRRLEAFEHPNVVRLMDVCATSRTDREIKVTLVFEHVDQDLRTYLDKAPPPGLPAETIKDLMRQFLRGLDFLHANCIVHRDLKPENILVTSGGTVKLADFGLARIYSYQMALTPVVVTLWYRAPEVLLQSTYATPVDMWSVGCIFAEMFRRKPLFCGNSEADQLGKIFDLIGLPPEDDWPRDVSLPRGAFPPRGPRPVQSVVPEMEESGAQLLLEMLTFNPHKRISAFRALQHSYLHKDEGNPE
CDK4, sequence (P24385 whole entry partner): as the sequence (P24385 whole entry partner) above
Method in brief: as §1

[2] = tested on: STAT1^S727 phosphorylation; format: in vivo, mouse; conditions: daily oral dose of 10 mg/kg, for at least 6 h
MC-38 cells = test: Viability assay, MC-38; format: cell-based, mouse
Method in brief: as §2

[3] = tested on: perforin secretion from NK92MI cells; test: Perforin release assay; format: cell-based, human; conditions: 24 h, ELISA
Method in brief: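 NK92MI cells were seeded at 40.000 cells/well with test compound over a concentration range and held 24 h at 37°C, humidified, 5% CO2. IL-15 (50 ng/ml) served as positive control. Secreted perforin in supernatants was quantified by ELISA.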

CDK1 = CDK1 (Homo sapiens, UniProt P06493); test: SelectScreen Kinase Profiling, CDK1; format: biochemical
CDK1, sequence (P06493 whole entry): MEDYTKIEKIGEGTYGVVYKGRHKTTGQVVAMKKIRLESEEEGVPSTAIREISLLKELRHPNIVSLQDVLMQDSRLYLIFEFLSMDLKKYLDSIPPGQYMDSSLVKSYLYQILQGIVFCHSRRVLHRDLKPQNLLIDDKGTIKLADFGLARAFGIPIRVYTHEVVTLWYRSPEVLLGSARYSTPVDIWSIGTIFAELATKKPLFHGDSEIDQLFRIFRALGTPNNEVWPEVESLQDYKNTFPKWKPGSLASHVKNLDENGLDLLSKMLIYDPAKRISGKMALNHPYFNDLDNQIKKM
CDK1, sequence (P14635 whole entry partner): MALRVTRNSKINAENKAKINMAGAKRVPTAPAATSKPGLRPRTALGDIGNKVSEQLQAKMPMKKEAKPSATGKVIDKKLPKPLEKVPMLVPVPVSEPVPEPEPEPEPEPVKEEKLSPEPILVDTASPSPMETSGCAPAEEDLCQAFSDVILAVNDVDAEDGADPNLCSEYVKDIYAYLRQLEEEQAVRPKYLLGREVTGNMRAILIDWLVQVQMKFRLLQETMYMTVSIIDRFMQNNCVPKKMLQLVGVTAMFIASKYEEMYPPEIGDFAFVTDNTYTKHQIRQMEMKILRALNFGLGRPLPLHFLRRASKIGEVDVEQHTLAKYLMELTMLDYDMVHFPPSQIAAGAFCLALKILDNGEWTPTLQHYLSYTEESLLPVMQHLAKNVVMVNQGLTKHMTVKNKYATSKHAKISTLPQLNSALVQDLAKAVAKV
Method in brief: as §1

Metabolic stability = format: in vitro ADME; conditions: compared with Compound 2
Method in brief: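 Test compound was incubated with cryopreserved hepatocytes, and compound depletion was quantified over 240 min by LC/MS/MS. In vivo hepatic clearance was predicted from depletion using the well-stirred model.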

CDK9 = CDK9 (Homo sapiens, UniProt P50750); test: SelectScreen Kinase Profiling, CDK9; format: biochemical
CDK9, sequence (P50750 whole entry): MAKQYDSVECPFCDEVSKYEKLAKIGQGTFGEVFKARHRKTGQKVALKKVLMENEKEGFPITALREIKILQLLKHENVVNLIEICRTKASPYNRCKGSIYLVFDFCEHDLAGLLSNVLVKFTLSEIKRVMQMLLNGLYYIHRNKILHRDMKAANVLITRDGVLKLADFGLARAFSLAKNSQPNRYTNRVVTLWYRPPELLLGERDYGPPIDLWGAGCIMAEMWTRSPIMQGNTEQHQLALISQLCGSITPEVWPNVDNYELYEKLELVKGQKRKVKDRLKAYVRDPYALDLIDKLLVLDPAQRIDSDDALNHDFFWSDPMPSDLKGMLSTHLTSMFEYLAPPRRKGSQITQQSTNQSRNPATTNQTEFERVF
CDK9, sequence (O60563 whole entry partner): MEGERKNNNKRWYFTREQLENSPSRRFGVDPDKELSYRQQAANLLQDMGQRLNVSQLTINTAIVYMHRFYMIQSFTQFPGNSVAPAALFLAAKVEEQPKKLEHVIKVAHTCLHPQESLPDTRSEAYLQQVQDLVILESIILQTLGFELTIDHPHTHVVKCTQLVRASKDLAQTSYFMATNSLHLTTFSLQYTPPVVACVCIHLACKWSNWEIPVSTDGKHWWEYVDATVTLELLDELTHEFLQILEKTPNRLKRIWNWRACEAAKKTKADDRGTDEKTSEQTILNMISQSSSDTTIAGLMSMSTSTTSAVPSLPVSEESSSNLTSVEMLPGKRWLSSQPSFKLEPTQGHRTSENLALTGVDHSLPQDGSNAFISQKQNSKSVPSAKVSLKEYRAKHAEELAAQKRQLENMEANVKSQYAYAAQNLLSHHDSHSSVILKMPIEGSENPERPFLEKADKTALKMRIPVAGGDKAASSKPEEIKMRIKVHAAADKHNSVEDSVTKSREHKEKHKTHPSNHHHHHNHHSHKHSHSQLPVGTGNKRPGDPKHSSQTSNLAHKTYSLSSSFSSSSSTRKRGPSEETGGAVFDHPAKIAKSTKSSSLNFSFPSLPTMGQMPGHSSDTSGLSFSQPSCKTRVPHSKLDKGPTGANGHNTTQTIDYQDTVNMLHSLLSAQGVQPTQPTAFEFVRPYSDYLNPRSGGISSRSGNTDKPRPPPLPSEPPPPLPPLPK
Method in brief: as §1

MC38 tumors = test: In vivo efficacy, MC-38 murine syngeneic colon adenocarcinoma model; design: species or system mouse; conditions: BI-1347 10 mg/kg daily oral; anti-PD-1 10 mg/kg i.p. twice weekly
Method in brief: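 Female C57BL/6N mice were implanted subcutaneously with 100 thousand MC38 cells and randomized by body weight on day 3, 5 mice per group. The anti-PD-1 was rat IgG2a anti-mouse PD-1 (RMP1–14). Readouts were response and TGI at day 20 and complete responses at study end. Groups were compared by one-tailed, non-adjusted Mann Whitney test.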

EMT6 cells = test: Viability assay, EMT6; format: cell-based, mouse
Method in brief: as §2

B16-F10-luc2 melanoma = test: In vivo efficacy, B16-F10-luc2 syngeneic melanoma model; conditions: 10 mg/kg daily oral
Method in brief: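 Female C57BL/6N mice received 100 thousand B16-F10-luc2 cells intravenously. They were randomized by body weight on day 5, 10 mice per group, then dosed orally once daily. Tumor burden was read as average radiance by luciferase in vivo imaging, alongside survival and body weight. TGI = [1-((treated(final) – treated(Day1))/(control(final) – control(Day1)))] * 100%.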

CDK19 = CDK19 (Homo sapiens, UniProt Q9BWU1); test: SelectScreen Kinase Profiling, CDK19; format: biochemical
CDK19, sequence (Q9BWU1 whole entry): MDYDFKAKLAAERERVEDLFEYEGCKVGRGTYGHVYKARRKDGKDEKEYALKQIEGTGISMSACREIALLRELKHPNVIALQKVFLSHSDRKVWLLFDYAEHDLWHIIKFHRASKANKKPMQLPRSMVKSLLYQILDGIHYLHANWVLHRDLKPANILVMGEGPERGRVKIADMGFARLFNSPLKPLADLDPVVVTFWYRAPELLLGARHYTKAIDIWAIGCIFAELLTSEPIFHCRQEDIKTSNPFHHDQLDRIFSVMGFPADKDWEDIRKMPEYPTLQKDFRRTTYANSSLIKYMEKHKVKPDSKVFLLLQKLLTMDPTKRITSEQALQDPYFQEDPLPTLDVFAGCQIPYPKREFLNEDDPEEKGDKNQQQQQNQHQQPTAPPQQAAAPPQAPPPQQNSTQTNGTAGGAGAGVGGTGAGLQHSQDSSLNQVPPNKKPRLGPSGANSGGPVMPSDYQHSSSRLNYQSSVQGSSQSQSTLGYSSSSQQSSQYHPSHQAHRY
Method in brief: as §1

[4] = tested on: granzyme B-positive murine spleen-derived NK cells; test: Modulation of granzyme B in mouse splenocytes; format: cell-based; conditions: murine spleen-derived NK cells activated with IL-15 in vitro; 150 nmol/l, 44 h
Method in brief: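 Cells received 2.5 ng/ml IL-15, 150 nmol/l test compound, or both, for 44 h at 37°C and 5% CO2. Protein transport inhibitor was present for the last 4 h. Cells were stained for CD3ε, NK1.1 and intracellular granzyme B after fix/perm and gated viable CD3−NK1.1+GZMB+ (3–6 mice per group).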

Mouse pharmacokinetics = format: in vivo; conditions: mice
Method in brief: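 C57BL/6 mice (n=3 per group) were given test compound orally at 25 mg/kg or intravenously at 1 mg/kg. Plasma concentrations were measured by LC-MS at set time points after dosing.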

CN(C)C(=O)Cn1cc(-c2ccc(-c3cncc4ccccc34)cc2)cn1 [BI-1347]
ADCC mediated depletion of primary leukemia cells by rituximab ([1]; in presence of PBMCs, 48 h): enhances | enhanced ADCC effect in absence of NK cells ([1]; purified CLL cells with rituximab, no NK cells): not observed | inhibition of CDK6 (CDK6): no inhibition | inhibition of CDK2 (CDK2): no inhibition | inhibition of CDK7 (CDK7): no inhibition | in vitro sensitivity (B16-F10 cells): resistant | median survival (EMT6 tumors; 5 days on / 5 days off intermittent scheduling): 26 days | median survival (EMT6 tumors; daily oral 10 mg/kg, control 22 days): 22.5 days | inhibition of CDK4 (CDK4): no inhibition | reduction of phosphorylation of STAT1^S727 [2]: 60% | in vitro sensitivity (MC-38 cells): resistant | perforin levels in the supernatant [3]: increased perforin levels | inhibition of CDK1 (CDK1): no inhibition | metabolic stability in vitro and in vivo (Metabolic stability): higher metabolic stability | inhibition of CDK9 (CDK9): no inhibition | CR [@ end of study, number of mice] (MC38 tumors): 0/5 | Response [@ d20, number of mice] (MC38 tumors): 2/5 | in vitro sensitivity (EMT6 cells): resistant | median survival advantage compared to vehicle-treated animals (B16-F10-luc2 melanoma): 4 days | tolerability (body weight) (B16-F10-luc2 melanoma): well tolerated with minimal effect on body weight | tumor growth inhibition (TGI) (B16-F10-luc2 melanoma; day 23): 94% | tumor growth inhibition (TGI) (B16-F10-luc2 melanoma; day 29): 88% | mice surviving until day 42 (B16-F10-luc2 melanoma; all control mice sacrificed by day 32): 2/10 | IC50 (CDK19): < 1000 nM | increase of the proportion of granzyme B-positive NK cells [4]: approximately 4 fold | exposure and bioavailability (F) after p.o. dosing (Mouse pharmacokinetics): Excellent exposure and bioavailability | plasma concentration 24 h after dosing relative to the CDK8 IC50 (Mouse pharmacokinetics; 25 mg/kg p.o.): around 100 fold | clearance (Mouse pharmacokinetics; i.v. administration): 14 % QH
